High-throughput results (PubChem)
Shown are actives, neighbours in structure and some others; about 1.9% of the full set was active somewhere.
KLK7 zymogen act: proKLK7 (human) activation, primary screen. P49862. 0.9% of 370,000 active. activation, % at 7 µM. purified proKLK7, EDANS-DABCYL substrate fluorescence; 100% is mature enzyme control, 0% vehicle;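 active means activation above the mean of all tested compounds plus 3 SD, computed per campaign excluding outliers beyond control limits, cut at about 13% in these data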
Target sequence (P49862 whole entry, looked up): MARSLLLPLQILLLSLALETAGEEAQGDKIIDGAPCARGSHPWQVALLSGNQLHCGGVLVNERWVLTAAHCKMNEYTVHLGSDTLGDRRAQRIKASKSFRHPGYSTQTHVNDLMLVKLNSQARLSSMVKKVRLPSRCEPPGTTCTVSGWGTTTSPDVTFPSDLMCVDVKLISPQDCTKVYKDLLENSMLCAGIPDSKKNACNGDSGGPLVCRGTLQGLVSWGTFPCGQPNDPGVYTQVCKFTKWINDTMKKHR
CR mimetic SO: yeast age-related superoxide inhibition as caloric restriction mimetic; superoxide response (% of plate mean), % at 10 µM; 0.18% of 330,000 active; S. cerevisiae aged cells, superoxide DHE fluorescence; stronger effect = lower value;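 active means superoxide response under a set limit, about three screen SD below normal, cut at about 65% in these data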;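 further: yeast aged for seven days with compound at 30 °C before DHE staining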
T cell HTS: T cell immune modulation candidate; response (vesicle binding), % at 7 µM; 2C CD8+ T cell-vesicle binding, flow cytometry; stronger effect = lower value; 0.068% of 330,000 active;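 active means response, share of CD8 T cells binding vesicles, and their 90th percentile fluorescence all below set limits, cut at about 80% in these data, passing the limit was not always enough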;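 further: values below 100% mean blocked vesicle binding to the CD8+ T cells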
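Assay system: 2C TCR transgenic mouse naive CD8+ T cells, MACS-purified | Read-out: CD8+ gate FL2 mean fluorescence as % of same-row positive control | Signal: High-throughput flow cytometry with anti-B7-1 and anti-CD8 staining | Timing: Binding step 1.5 h, 37 °C, antibody labelling 20 min, ice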
V-ATPase pH: yeast V-ATPase proton transport regulation by pHLuorin. S. cerevisiae, pHLuorin cytosolic pH fluorescence. 0.37% of 350,000 active. AID 504577. response, % at 10 µM; in the data active means response mostly above about 7.3%, no sharp cut-off; inactive means mostly below about 5.4%; further: actives read high
Rce1 inhib: inhibitors of yeast Ras-converting enzyme; Q03530; yeast membranes, quenched prenylated peptide cleavage fluorescence; calls only; 0.27% of 290,000 active; AID 2563;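 active means fall in fluorescence gain of 50% or more versus controls, with final raw signal at or below 3038400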
Target sequence (Q03530 whole entry, looked up): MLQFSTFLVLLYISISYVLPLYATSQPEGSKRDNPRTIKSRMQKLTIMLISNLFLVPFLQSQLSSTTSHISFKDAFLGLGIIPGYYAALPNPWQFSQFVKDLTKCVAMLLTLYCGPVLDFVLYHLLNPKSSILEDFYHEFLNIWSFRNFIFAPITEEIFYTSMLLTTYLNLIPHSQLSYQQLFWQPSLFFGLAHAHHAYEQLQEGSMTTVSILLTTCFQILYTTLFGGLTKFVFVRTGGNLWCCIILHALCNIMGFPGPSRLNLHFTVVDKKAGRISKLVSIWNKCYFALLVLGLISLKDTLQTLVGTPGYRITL
beta cell repl: induces beta-cell replication in MIN6 cells; MIN6 cells proliferation, ATPlite luminescence, 48 h; cells starved in 0.2% serum; 100% = growth in 10% serum; proliferation, % at 10 µM; 0.29% of 330,000 active; AID 2380;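 active means compounds whose signal lies at least 3.5 SD above the mean of all wells on their plate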
Hits are given with their value.

For CCOC(=O)C1=C(C)N(CCCC(=O)O)C(=O)NC1c1ccccc1OC(=O)c1cccs1 (configuration not stated) the results were KLK7 zymogen act inactive, Rce1 inhib active and beta cell repl inactive.
C=C(C)CSc1nc2sc3c(c2c(=O)n1-c1ccc(OC)cc1)CCN(C)C3 was read as KLK7 zymogen act inactive, CR mimetic SO inactive, T cell HTS inactive, Rce1 inhib active and beta cell repl inactive.
COC(=O)c1ccc(COc2ccc(-c3nnn(CC(N)=O)n3)cc2)cc1 was read as KLK7 zymogen act inactive, CR mimetic SO inactive, T cell HTS 0.0, V-ATPase pH inactive, Rce1 inhib inactive and beta cell repl inactive.
CN(C)S(=O)(=O)c1ccc(N2CCOCC2)c(C(=O)NCc2ccc3c(c2)OCO3)c1 was read as KLK7 zymogen act inactive, CR mimetic SO 62, T cell HTS inactive, V-ATPase pH inactive and beta cell repl inactive.
`CCC(NC(=O)c1ccc2c(ccn2Cc2cccc(-c3ccccc3C(=O)O)c2)c1)c1ccccc1` (configuration not stated) gave KLK7 zymogen act inactive.
For CCOc1ccc(C2C(C(=O)OC)=CN(C(C)c3ccccc3)C=C2C(=O)OC)cc1 (configuration not stated) the results were KLK7 zymogen act inactive, CR mimetic SO inactive, T cell HTS inactive, V-ATPase pH inactive, Rce1 inhib active and beta cell repl inactive.
Screening CC(C)C(=O)N1CCN(c2nc(-c3ccccc3)c3c(c2C#N)CCCC3)CC1 returned KLK7 zymogen act inactive, CR mimetic SO inactive, T cell HTS inactive, V-ATPase pH inactive, Rce1 inhib active and beta cell repl inactive.
COc1ccc(CNC(=O)[C@@H](Cc2ccccc2)NC(=O)[C@H]2O[C@@H](n3ccc(=O)[nH]c3=O)[C@H](O)[C@@H]2O)cc1 was read as KLK7 zymogen act inactive.
Screening CC1=C(C#N)C(c2ccc(O)cc2)C2=C(CC(C)(C)CC2=O)N1 (configuration not stated) returned KLK7 zymogen act inactive, CR mimetic SO inactive, T cell HTS inactive, V-ATPase pH inactive, Rce1 inhib inactive and beta cell repl inactive.
For c1ccc(-n2nnnc2SCc2cn3cccnc3n2)cc1 the results were KLK7 zymogen act inactive, CR mimetic SO inactive, T cell HTS inactive, V-ATPase pH inactive, Rce1 inhib active and beta cell repl inactive.
CCOc1ccc(C2CC(c3ccccc3C)n3nc(N)nc3N2)cc1 (configuration not stated) was read as KLK7 zymogen act inactive, CR mimetic SO inactive, T cell HTS 53, V-ATPase pH inactive, Rce1 inhib inactive and beta cell repl inactive.
COc1ccc(C(CCOC(=O)Oc2ccccc2)c2cc(OC)cc(OC)c2)cc1 (configuration not stated) was read as KLK7 zymogen act inactive.
For Cc1cccc(NC(=S)N2CCN(Cc3ccccc3)CC2)c1C the results were KLK7 zymogen act inactive, CR mimetic SO inactive, T cell HTS inactive, V-ATPase pH 16, Rce1 inhib inactive and beta cell repl inactive.
CC(C)N(C(N)=NC(=O)OCc1ccccc1)C(C)C was read as KLK7 zymogen act inactive.
Screening CC(NC(=O)/C(C#N)=C/c1ccc([N+](=O)[O-])o1)c1ccccc1 (configuration not stated) returned KLK7 zymogen act inactive, CR mimetic SO inactive, T cell HTS inactive, V-ATPase pH 94, Rce1 inhib inactive and beta cell repl inactive.
`Oc1ccc(Br)cc1-c1nc2cnccn2c1NC1CCCC1` gave KLK7 zymogen act 49, CR mimetic SO inactive, T cell HTS inactive, V-ATPase pH inactive and beta cell repl inactive.
CCN1CCSc2ccc(C(=O)NCc3ccccc3Br)cc21 was read as KLK7 zymogen act inactive, CR mimetic SO inactive, T cell HTS inactive, V-ATPase pH inactive, Rce1 inhib inactive and beta cell repl inactive.
`CCn1nnnc1SCC(=O)N1CCCc2ccccc21` gave KLK7 zymogen act inactive, CR mimetic SO inactive, T cell HTS inactive, V-ATPase pH 24, Rce1 inhib inactive and beta cell repl inactive.
`COc1ccc(C(Nc2ccccn2)c2c(NC(=O)c3ccco3)sc(C)c2C)cc1OC` (configuration not stated) gave KLK7 zymogen act inactive, CR mimetic SO inactive, T cell HTS inactive, V-ATPase pH inactive and beta cell repl inactive.
For CCN(CC)Cc1c(O)ccc2c(=O)c(-c3ccc4c(c3)OCCO4)coc12 the results were KLK7 zymogen act inactive, CR mimetic SO inactive, T cell HTS inactive, V-ATPase pH inactive, Rce1 inhib inactive and beta cell repl inactive.
CCN(CC)CCNC(=O)c1cc2c(-c3ccc(Cl)cc3)nn(C)c2s1 was read as KLK7 zymogen act 17, CR mimetic SO inactive, T cell HTS inactive, V-ATPase pH inactive, Rce1 inhib inactive and beta cell repl inactive.
Screening COc1cccc(CN2CCN(CC(=O)NCCc3ccccc3)CC2)c1 returned KLK7 zymogen act inactive, CR mimetic SO inactive, T cell HTS inactive, V-ATPase pH inactive, Rce1 inhib inactive and beta cell repl inactive.
Cn1c(SCC2CCC2)nnc1-c1ccco1 was read as KLK7 zymogen act inactive.
CN1CCN(c2nc3ccccc3nc2C(C#N)S(=O)(=O)c2ccccc2)CC1 (configuration not stated) was read as KLK7 zymogen act inactive, CR mimetic SO inactive, T cell HTS inactive, Rce1 inhib inactive and beta cell repl inactive.
CC1C/C(=C\c2ccccc2[N+](=O)[O-])c2nc3ccccc3c(C(=O)O)c2C1 (configuration not stated) was read as KLK7 zymogen act inactive, CR mimetic SO inactive, T cell HTS inactive, V-ATPase pH inactive, Rce1 inhib inactive and beta cell repl inactive.
CCn1c(SCC(=O)NCC2CCCO2)nnc1-c1c[nH]c2ccccc12 (configuration not stated) was read as KLK7 zymogen act inactive, CR mimetic SO inactive, T cell HTS 0.0, V-ATPase pH inactive, Rce1 inhib inactive and beta cell repl inactive.
Screening N#C/C(=C/c1ccc(N2CCCCC2)o1)C(=O)Nc1ccc2ccccc2c1 returned KLK7 zymogen act inactive, V-ATPase pH 41 and Rce1 inhib inactive.
`COc1cccc(CNS(=O)(=O)c2cc(Br)ccc2Br)c1OC` gave KLK7 zymogen act inactive.
Screening COC(=O)N/N=C/c1cn(Cc2ccccc2Cl)c2ccccc12 returned KLK7 zymogen act inactive, CR mimetic SO inactive, T cell HTS inactive, V-ATPase pH inactive, Rce1 inhib active and beta cell repl inactive.
CCN(CC)c1ccc(/C=N/NC(=O)C(O)(c2ccccc2)c2ccccc2)o1 was read as CR mimetic SO inactive, T cell HTS inactive, Rce1 inhib active and beta cell repl inactive.
Screening CNC(=O)COC(=O)c1cc2c(C)nn(-c3ccc(F)cc3)c2s1 returned KLK7 zymogen act inactive, CR mimetic SO inactive, T cell HTS inactive, V-ATPase pH inactive, Rce1 inhib inactive and beta cell repl inactive.
C/C(Cn1nc([N+](=O)[O-])cc1C)=N\NC(=O)COc1ccccc1[N+](=O)[O-] was read as KLK7 zymogen act inactive, CR mimetic SO inactive, T cell HTS inactive, V-ATPase pH inactive, Rce1 inhib inactive and beta cell repl inactive.
`COc1ccc(/C=C2\SC(=S)N(CCC(=O)NCCCn3ccnc3)C2=O)cc1` gave KLK7 zymogen act inactive, CR mimetic SO inactive, T cell HTS inactive, V-ATPase pH inactive, Rce1 inhib inactive and beta cell repl inactive.
